In brackets after ≈: the same amount, converted by molar mass.
Assays:
Onchocerca ochengi = assay: WHO-TDR: Onchocerciasis; type: functional; design: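 at 12.5 µM on microfilariae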
Outline: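 Percent inhibition and IC50 describe activity against microfilariae of Onchocerca ochengi or Onchocerca lienalis, used as animal-pathogen substitutes for the human parasite. The compounds tested made up a 10,000-member diverse library from Life Chemicals.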

Trypanosoma cruzi = assay: WHO-TDR: Chagas disease; type: functional, organism-based, Homo sapiens; settings: MRC5
Outline: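 Each IC50 reflects antiparasitic potency against intracellular amastigotes of Trypanosoma cruzi Tulahuen CL2 beta-galactosidase strain. These were cultured in MRC-5SV2 human lung fibroblasts and exposed to a 10,000-compound diverse Life Chemicals library screened according to published standard procedures with a reference drug as positive control.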

[1] = WHO-TDR: Cytotoxicity; type: toxicity, cell-based; settings: human, MRC5 cells
Brugia malayi = assay: WHO-TDR: Lymphatic Filariasis; type: functional; design: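 tested at 10 µM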
Outline: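 The screening set was a 10,000-compound diverse library from Life Chemicals, filtered for drug-likeness and for reactive groups. It was run against Brugia malayi microfilariae as whole organisms, using previously published standard procedures. Reference drugs acted as positive controls, and activity is reported both as percent inhibition and as IC50.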

Plasmodium falciparum K1 = assay: WHO-TDR: Malaria; type: functional, organism-based, Homo sapiens; settings: Erythrocyte
Outline: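 Whole-organism screen of a 10,000-compound diverse library from Life Chemicals, filtered for drug-likeness and reactive groups, against intra-erythrocytic Plasmodium falciparum K1 strain in human red blood cells. The assay followed previously published standard procedures, with a reference drug as positive control. Antiplasmodial potency is reported as IC50.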

Leishmania infantum = assay: WHO-TDR: Leishmaniasis; type: functional, organism-based, Mus musculus; settings: Macrophage
Outline: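 Whole-organism screen of a 10,000-compound diverse library from Life Chemicals, filtered for drug-likeness and reactive groups, against intracellular amastigotes of Leishmania infantum MHOM/MA(BE)/67 in murine peritoneal macrophage host cells. The assay followed previously published standard procedures, with a reference drug as positive control. Antiparasitic potency is reported as IC50.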

[2] = test system: Trypanosoma brucei brucei; assay: WHO-TDR: Human African Trypanosomiasis (HAT); type: functional, organism-based; settings: Squib-427
Outline: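 Whole-organism screen of a 10,000-compound diverse library from Life Chemicals, filtered for drug-likeness and reactive groups, against bloodstream forms of Trypanosoma brucei Squib 427 strain. The assay followed previously published standard procedures, with reference drugs as positive controls. Antiparasitic potency is reported as IC50.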

Schistosoma mansoni = assay: WHO-TDR: Schistosomiasis; type: functional; design: concentration or dose not given beside the values
Outline: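 Percent inhibition and IC50 describe activity against whole Schistosoma mansoni worms of the Puerto Rican strain, tested as larvae and/or adults. The compounds screened were a diverse set of 10,000 from Life Chemicals, filtered for drug-likeness and reactive groups. Testing followed previously published standard procedures, with a reference drug as positive control.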

Compound	% Inhibition (Onchocerca ochengi) [%]	IC50 (Trypanosoma cruzi) [µg/mL]	IC50 [1] [µg/mL]	% Inhibition (Brugia malayi) [%]	IC50 (Plasmodium falciparum K1) [µg/mL]	IC50 (Leishmania infantum) [µg/mL]	IC50 [2] [µg/mL]	% Inhibition (Schistosoma mansoni) [%]
Cc1ccc(S(=O)(=O)N(C)CC(O)COc2c(C)cc(C)cc2C)cc1 (stereo not given)	100	3.81 (≈ 10.1 µM)	> 11.3	0	> 11.3	> 11.3	9.55 (≈ 25.3 µM)	0
COc1cccc(C2C(S(=O)(=O)c3ccc(C)cc3)=C(O)C(=O)N2c2ccc(C)cc2)c1 (stereo not given)	100	> 13.5	> 13.5	20	> 13.5	> 13.5	> 13.5	0
COc1ccc(OC)c(Nc2c(C#N)cnc3ccc(Cl)cc23)c1	0	3.08 (≈ 9.07 µM)	1.08 (≈ 3.18 µM)	20	> 11.3	0.365 (≈ 1.07 µM)	> 11.3	0
Cc1ccc(-c2nc(CSc3nc(O)cc(C(F)(F)F)n3)c(C)o2)cc1	100	> 11.4	> 11.4	20	11.4 (≈ 30 µM)	> 11.4	> 11.4	0
Cc1noc(C)c1CCc1nc(-c2ccc(Cl)cc2)no1	100	2.88 (≈ 9.49 µM)	3.27 (≈ 10.8 µM)	0	4.72 (≈ 15.5 µM)	> 9.11	> 9.11	0
CC1CCc2[nH]nc(-c3nc(-c4ccc(Cl)cc4)no3)c2C1 (stereo not given)	100	5.55 (≈ 17.6 µM)	> 9.44	0	> 9.44	> 9.44	> 9.44	0
Cc1n[nH]c(C)c1CCc1nc(-c2ccc(Cl)cc2)no1	100	1.8 (≈ 5.96 µM)	> 9.08	0	1.14 (≈ 3.78 µM)	> 9.08	2.13 (≈ 7.03 µM)	0
O=c1c2nccnc2n(Cc2cccc(C(F)(F)F)c2)c(=O)n1Cc1ccc(F)cc1	100	1.19 (≈ 2.76 µM)	10 (≈ 23.2 µM)	0	7.26 (≈ 16.9 µM)	> 12.9	4.08 (≈ 9.49 µM)	25
CC(CC(=O)N1CCC(Cc2ccccc2)CC1)CC1=Nc2ccccc2S(=O)(=O)N1 (stereo not given)	100	6.58 (≈ 15 µM)	> 13.2	0	> 13.2	> 13.2	> 13.2	0
Cc1ccc(-c2cc(CC(=O)Nc3cccc(C)n3)no2)cc1	100	> 9.22	> 9.22	0	> 9.22	> 9.22	> 9.22	0
COc1cccc(-c2cc(CC(=O)NCCC(C)C)no2)c1	100	> 9.07	> 9.07	0	> 9.07	> 9.07	> 9.07	0
COc1cccc(-c2cc(CC(=O)Nc3nc(C)cs3)no2)c1	100	> 9.88	> 9.88	0	4.59 (≈ 13.9 µM)	> 9.88	> 9.88	0
COc1cccc(-c2cc(CC(=O)NCc3c(F)cccc3F)no2)c1	100	> 10.8	> 10.8	0	> 10.8	3.48 (≈ 9.71 µM)	> 10.8	0
Cc1cc(C(=O)Nc2nc(-c3cccnc3)cs2)on1	0	4.16 (≈ 14.5 µM)	> 8.59	20	> 8.59	0.278 (≈ 0.971 µM)	> 8.59	25
Cc1cc(C(=O)Nc2nnc(-c3ccco3)o2)on1	100	> 7.81	> 7.81	20	> 7.81	> 7.81	> 7.81	25

— ChEMBL document CHEMBL2093137, “WHO-TDR NTD Screening”
